Laboratory results: the EternaBench riboswitch data

Test system: MS2 coat protein
Experiment: apparent Kd, MS2 coat protein; higher = weaker binding; RNA-MaP array; FMN 200 µM where present
In short: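 In 100 mM Tris-HCl pH 7.5, 80 mM KCl, 4 mM MgCl2, BSA, DTT, yeast tRNA and Tween-20, SNAP-549-labelled MS2 coat protein was titrated from 0.7 or 1.5 nM, doubling to 3 µM, over designs transcribed by stalled E. coli RNA polymerase on Illumina sequencing-chip clusters. This was done first without ligand, then with ligand held constant. After green signal was normalised to red-channel RNA signal and control-cluster median Fmax, the apparent Kd was taken as the median of filtered per-cluster binding-curve fits.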

[1] = designed as: OFF switch for flavin mononucleotide, no ligand
[2] = ligand present: flavin mononucleotide, designed as: OFF switch for flavin mononucleotide
[3] = designed as: ON switch for flavin mononucleotide, no ligand
[4] = ligand present: flavin mononucleotide, designed as: ON switch for flavin mononucleotide

| Sequence | apparent Kd [1] | apparent Kd [2] | apparent Kd [3] | apparent Kd [4] |
| --- | --- | --- | --- | --- |
| UUAUGAGAGCAGGAUAUCUUAUUUUUUUUUUAAAGAGAAGGGCUCACAUGAGGAUCACCCAUGUGGUCCUAGAU | 42.8 nM | 75.6 nM |  |  |
| GGCAUGUGGGCAGGAUAUAACUCGGUCUCUAGGUUAGAAGGGCCACACAUGAGGAUCACCCAUGUCGACCAGGCAGUCCUCCCU | 26.2 nM | 60.5 nM |  |  |
| UUCUUACAUGAGGAUCACCCAUGUCAGGAUAUCUCCUCACUGCGCUUGCGCAGUGAAUAGAGAAGGGACAGGCU | 51.3 nM | 43.8 nM |  |  |
| UCGGCGCGAGGAUAUACGUUUGCUUUUUUUUGUUUUUGUGUACAUGAGGAUCACCCAUGUAGAAGGCGCGCCGC | 18.1 nM | 24.9 nM |  |  |
| UGUAUGGACAGAGGAUAUACGUGCUAGAGAUACUAGCUAAUAAUCCUUACAUGAGGAUCACCCAUGUAGAAGGCUGUCCAUACU | 20.5 nM | 45.6 nM |  |  |
| UAGAAGUCAGGAUAUCCUGCUCGUCACUUGCGUGAUGAGUAGGAGAAGGGACAUGAGGAUCACCCAUGUAAAGA | 53.8 nM | 53.4 nM |  |  |
| ACAUGAUACUAGGAUAUCAGCAUACUUCAAUGUUGAGAAGGAGUAACAUGAGGAUCACCCAUGUAUCCAACAUG | 46.9 nM | 219 nM |  |  |
| ACUAGAAGCGUGAGAUAUCACAUGAGGAUCACCCAUGUGACACAGGAUAUAACAAUAUCAGAAGGUUAGAAGGGUGAGCACGCC |  |  | 164 nM | 45.6 nM |
| GGAGCUCCCAUUAACAUGAGGAUCACCCAUGUCAAAAGACAUGAGGAUAUGCUACCUAAUUGGUAGCAGAAGGCAUGGAGCUCC |  |  | 1160 nM | 81 nM |
| GCCUUAUCCGUCAGGAUAUACAUUUGUUAGUUGUUGUAGAAGGGACAUGAGGAUCACCCAUGUACAUUACAUUG | 19.4 nM | 22.4 nM |  |  |
| GUACUACAUGAGGAUCACCCAUGUGAGGAUAUGCGAAUUUCAUCAAAAGAUGAAAUUUGCAGAAGGCACAGUAC | 31.2 nM | 29 nM |  |  |
| GGUACUCAAAGAGUACUGAGUCGAACAUGAGGAUCACCCAUGUAGGAUAUGCGAGUUUUGAAUUUGCAGAAGGACAUUUUUAGC | 8.88 nM | 9.59 nM |  |  |
| AAACACGGACAUGAGGAUCACCCAUGUGGCGAAAGCCUUGGGAGAAGGCCGUAUGCAAAGCAUACGGAGGAUAUUCAUACCGUG |  |  | 1410 nM | 67.9 nM |
| GAGCUCGAUGAGAAGGGUUACAUGAGGAUCACCCAUGUCGACCUUGGCGUAACAGGAUAUCACCGGGCUCAGUGCGUUGACCCA | 27.1 nM | 121 nM |  |  |
| GCGAUUUUGUAAGGAUAUACACGAGUUUCAAGUGUAGAAGGUACUUACAUGAGGAUCACCCAUGUAUACUUGGAUAAUAGUCGC |  |  | 27.9 nM | 23.3 nM |
| UGUCGGAGCAGAGGAUAUUACAUGAGGAUCACCCAUGUAUGAACCAAUAGCUGGAAACAGCAAUGUAAGAAGGCUCCUCCGACA | 6.18 nM | 20.5 nM |  |  |
| CGAUCGGAAGGAUAUACACCUCACGUCAAACGGACAACCGGACAUGAGGAUCACCCAUGUAGAAGGUCCAAAAU | 72.6 nM | 238 nM |  |  |
| AUAAUUAUAUAUUUGGCAAGAAUCAGAAGGCGUUACAUGAGGAUCACCCAUGUUUUGUAUAGUAACGAGGAUAUGAUAUGGAAA | 16.3 nM | 12.7 nM |  |  |
| UGCGUGUUAGGAUAUCCGCCAAAGACCGACGGUGGAACGCAGGAGAAGGAACAUGAGGAUCACCCAUGUGGGAA | 88.1 nM | 34.3 nM |  |  |

| Sequence | apparent Kd [1] | apparent Kd [2] | apparent Kd [3] | apparent Kd [4] |
| --- | --- | --- | --- | --- |
| GUCAGCUCGUGAGGAUAUUCAACACUGCUUCGGCAGUGUAUUAAGAUCACAUGAGGAUCACCCAUGUAGAAGGCACGAGCUGAU | 5.79 nM | 10.8 nM |  |  |
| CCUACAUAUUUUAAGUAUGAUUAACUAGAAGGUAGAUACAUGAGGAUCACCCAUGUUUAGAGAUCUAAGGAUAUAGUAUGUAGC |  |  | 13.3 nM | 9.45 nM |
| ACGACUAGAGGAUAUACAUGAGGAUCACCCAUGUAACUGUCAGGUGACUGACGGAGAUGUAGAAGGCUAGUCGA | 15.7 nM | 42.8 nM |  |  |
| CUAUUUUGUGCCUCAUUUACAUGAGGAUCACCCAUGUUAACUUAGGAUAUAUUUAUAUUGUUAGAGUAGAAGGAAGUACAUUUU | 162 nM | 133 nM |  |  |
| UGUGUAGAGGUGAAGCGAAUUACUGAGGAUAUGACAUGAGGAUCACCCAUGUACACAUCGUCAGGUCAGAAGGCAGUGGUUCUU | 7.2 nM | 21.1 nM |  |  |
| UGCAUGUGAGGAUAUGUGUACUGUCUUUUGUUUAGAUGUACACAGAAGGCACAUGAGGAUCACCCAUGUAGUAC | 126 nM | 27.8 nM |  |  |
| CUUUUGUGAGGAUAUCAGUAGUAAAAAAAUAAAAUUACUAUUGAGAAGGCACAUGAGGAUCACCCAUGUUCCUC | 34.5 nM | 168 nM |  |  |
| UGUCACCGUGCAGGAUAUGCCUGCACGUCGCGGGCAGAAGGGCACAUGAGGAUCACCCAUGUAGAGCUGGGCUCGUCAAGGGAG | 9.05 nM | 9.85 nM |  |  |
| GCGAACUGUGUAGGAUAUUGAGCACUUUUGGAGCAAGAAGGACACCAAGUGCUGACUAUACAUGAGGAUCACCCAUGUUCAGCA |  |  | 30.9 nM | 17.1 nM |
| ACAGUUGGUAGGCCCUCGGAACAUGAGGAUCACCCAUGUAAGGAGGAUAUGCCCGGUACCCGCUGGCAGAAGGCCUUAUAAGAA | 8.8 nM | 44.9 nM |  |  |
| AGGUGACAUGAGGAUCACCCAUGUAAGGAUAUACGGUUAGUGGAGAGUUGGAAGAGAGGUAGAAGGUACGGAGC | 288 nM | 137 nM |  |  |
| UCGUUGUCAGGAUAUCGUGUAUACAACGUUAGUUCUAUGUGCGAGAAGGGACAUGAGGAUCACCCAUGUUACGU | 69.2 nM | 213 nM |  |  |
| GCAGCACUUUAUUACAUGAGGAUCACCCAUGUCGAUUGUUAUGAGGAUAUGCAUCGGAUGAAGAUGCAGAAGGCAUUGUGCUGC |  |  | 7.24 nM | 6.04 nM |
| UCACACCACGUUAGGAUAUCGCUGGACAAAACUGGCGAGAAGGAACAUGAGGAUCACCCAUGUGACUUCAAGGU | 16.2 nM | 18.5 nM |  |  |
| GCACUGGAUGUAGGAUAUCAGGACGAUAAGUCCUGAGAAGGACAUGAGGAUCACCCAUGUCUCAAGAAACCAGUGCAUAAUAUA | 13 nM | 15.9 nM |  |  |
| AAUAUGAGCUGGUAUAAAUCCGAAACAUGAGGAUCACCCAUGUAGGAUAUCAGCACGAUAAGUGCUGAGAAGGACAUCCAGCUC | 15.2 nM | 16.2 nM |  |  |
| CCAAGUUCGUAGGAUAUAGAUGCCUUAGGGCAAUUAGAAGGAUGGACAUGAGGAUCACCCAUGUCGGAUUCUGU |  | 18 nM |  |  |
| GCGUUGAACGAGAAGGCCAAUACAUGAGGAUCACCCAUGUAGUGAAGUAUUGGAGGAUAUCGAUCGUCGUCUCAUGAGCAACGC | 8.88 nM | 25.3 nM |  |  |
| UGGUACAUCGGAGGAUAUCGUGUGUAAACAUGAGGAUCACCCAUGUCGUACGAGAGUACGGAGAUCGAGAAGGCCGAUGUACCU |  |  | 16.4 nM | 15.1 nM |

| Sequence | apparent Kd [1] | apparent Kd [2] | apparent Kd [3] | apparent Kd [4] |
| --- | --- | --- | --- | --- |
| GCUAGUAUUGCAGGAUAUUGAGAAUAAUUUUGGCAAGAAGGGCAUAACAUGAGGAUCACCCAUGUAUUCCUUAGUGAUACUAGC | 6.58 nM | 6.11 nM |  |  |
| UAGUAUAAGGGCAUUAAACAUGAGGAUCACCCAUGUACAAUAGAGGAUAUGCAUUUCAGUUUAGAGUAGAAGGUUAGAGAAUAU | 35.6 nM | 41.1 nM |  |  |
| GCGUACAUAUCAGGAUAUCAUUGAAUGGAUUAACACAGUGAAUACAUGAGGAUCACCCAUGUGCUUGAGAAGGGAUUACAACGC | 10.9 nM | 9.4 nM |  |  |
| AAAAAACAUGAGGAUCACCCAUGUCAGGAUAUCGUAAAAAAAAAAAAAAAAAAAAAUGCGAGAAGGGACUGGAA | 87.4 nM | 125 nM |  |  |
| ACAUGCAUAGCGAUAUGAUCGAAAAGUCAUGUCGCAAAAUUUAGAAGGACAUGAGGAUCACCCAUGUAGGAUAUGGGAGCAUGA |  |  | 57.9 nM | 13.2 nM |
| UCAGUAGAGUCAGGAUAUACGAAAGAAGAUCCUUACAUGAGGAUCACCCAUGUAGAAGGGACUCUACUGUAAGUCGGAAACGAC | 129 nM | 192 nM |  |  |
| AAUGUCAGAAAGGAUAUGUAACUUGUAACUGUGACAGAAGGUUCGACAUGAGGAUCACCCAUGUUGAUCCAGGU | 14.1 nM | 26.4 nM |  |  |
| AUUAAUCAGCAGGAUAUAAGUAUCUGAUGGUGGUUAGAAGGGCUGACAUGAGGAUCACCCAUGUGCUCUUCGUG | 11.4 nM | 13.8 nM |  |  |
| UCGUUGUCAGGAUAUCGUUAAUUUAAUUGUUUGUAUUAGUUCGAGAAGGGACAUGAGGAUCACCCAUGUUUGUU | 57.2 nM | 154 nM |  |  |
| AUUACAUGAGGAUCACCCAUGUACAGAACGUUUCAUUACAGUGAGGAUAUACGAAAUGUAGGAGCGUAGAAGGCACUGGGUACA |  |  | 129 nM | 40.1 nM |
| GGGUACAUCGGAGGAUAUCAUGUAAAUACAUGAGGAUCACCCAUGUCGAUGGAGACAUCGGAGAUUGAGAAGGCCGAUGUACGG |  |  | 160 nM | 9.04 nM |
| AGUUAAUGCACAUGAGGAUCACCCAUGUCACUUUAUAGGAGACAGGAUAUGCAUGCCAUCAAUGUGCAGAAGGGUCACCACCGA |  |  | 85.6 nM | 147 nM |
| AGUCUGCUAGGAUAUACAUGAGGAUCACCCAUGUCUAUCAAUAGACUAUUAACCUGGUGUAGAAGGAGCUUGUA | 11.2 nM | 14.4 nM |  |  |
| UGCAUGUUAGGAUAUGUUGUUGCGGGCGUACGCUCUCGACCACAGAAGGAACAUGAGGAUCACCCAUGUACCUC | 20.3 nM | 88.8 nM |  |  |
| AAUGGGCACCAGAAGGACAUGAGGAUCACCCAUGUAGGAUAUGGGCGUUGAAGAUGUCGGAACGAGUUGCUGGAAAGAUAUGGA |  |  | 194 nM | 20.6 nM |
| CGCACUGUACAUGAGGAUCACCCAUGUUAAUAUGAGGUAGUCAGAAGGCAUUGUUUGAGAUAUUAUGAGGAUAUGAUUAGUGCG |  |  | 110 nM | 28.9 nM |
| CCAGGCGUAUAGGAUAUACGUGUCGAGUUCGCUGUAGAAGGAUACACAUGAGGAUCACCCAUGUUUGCCAGUGG | 24.5 nM | 21.2 nM |  |  |
| CAAAACGUCGAGAAGGGCUCAGCGCAAGUGCCAGCAGGAUAUCGACAUGAGGAUCACCCAUGUCGUAUUUCAGGGUAGAUUUCA | 8.66 nM | 34.9 nM |  |  |
